An excerpt weighted towards active compounds, which were near 1.7% of everything screened.
LMPTP inh: blocks human LMPTP phosphatase; P24666; recombinant LMPTP-A, OMFP fluorogenic substrate, fluorescence intensity; inhibition, % at 20 µM; 360,000 tested, 0.22% active;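 active = compounds that cut the enzyme signal by at least half of the control window in the single-dose screen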;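 also: plate controls were DMSO wells with enzyme plus substrate for no effect and substrate without enzyme for full effect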
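Material: LMPTP-A; amount: 0.625 nM enzyme; doses: single 20 µM dose; times: reaction 50 min, room temperature, dark; technique: fluorescence intensity of OMFP turnover product; benchmarks: no-enzyme and uninhibited controls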
DNMT1 block: blocks human DNA methyltransferase DNMT1; DNMT1 molecular beacon, Hinp1I cleavage, fluorescence; inhibition (reported as % activation of signal), % at 10 µM; 360,000 tested, 0.83% active; AID 588458; in the data active = inhibition above about 50%
STEP inh: inhibitors of human striatal-enriched phosphatase STEP. P54829. inhibition, % at 20 µM. recombinant STEP, OMFP fluorogenic substrate, fluorescence. 360,000 tested, 0.25% active;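 active = inhibition at 20 µM, scaled per plate between control wells, above about 37%, limit read from the data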;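 also: 0% = DMSO with enzyme and substrate and 100% = substrate only without enzyme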
Target sequence (P54829 whole entry, looked up): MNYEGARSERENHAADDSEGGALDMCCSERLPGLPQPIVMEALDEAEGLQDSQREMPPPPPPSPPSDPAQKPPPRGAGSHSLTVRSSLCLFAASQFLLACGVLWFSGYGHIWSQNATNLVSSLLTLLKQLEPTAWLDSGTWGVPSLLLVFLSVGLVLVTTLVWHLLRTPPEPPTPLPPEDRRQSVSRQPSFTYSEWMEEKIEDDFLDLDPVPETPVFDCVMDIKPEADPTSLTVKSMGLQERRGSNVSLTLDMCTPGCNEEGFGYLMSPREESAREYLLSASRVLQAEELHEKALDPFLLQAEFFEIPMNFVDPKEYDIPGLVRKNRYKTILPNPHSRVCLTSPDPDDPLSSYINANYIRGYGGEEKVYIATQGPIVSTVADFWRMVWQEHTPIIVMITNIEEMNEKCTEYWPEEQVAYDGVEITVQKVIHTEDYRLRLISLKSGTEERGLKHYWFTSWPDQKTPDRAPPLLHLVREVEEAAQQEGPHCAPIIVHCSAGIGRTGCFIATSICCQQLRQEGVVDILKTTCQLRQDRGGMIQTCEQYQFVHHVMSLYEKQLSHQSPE
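System: STEP (striatal-enriched tyrosine phosphatase) enzyme, cell-free; medium: Bis-Tris pH 6.0 buffer with DTT, detergent; dosing: 20 µM, 1% DMSO; times: reaction 20 min, ambient temperature; detection: fluorescence, 480/540 nm; read-out basis: normalized % inhibition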
Scp-1 inhibitor: blocks human Scp-1 phosphatase activity | inhibition, % at 20 µM | 340,000 tested, 0.88% active | Recombinant Scp1, phosphopeptide, malachite green phosphate absorbance | AID 493091;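 active = inhibition above about 50% at 20 µM, limit read from the data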;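 also: plate controls were DMSO wells with enzyme for no effect and wells lacking enzyme for full effect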
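Times: enzyme reaction 45 min at room temperature, colour 5 min, stabilisation 30 min. Material: SCP-1 catalytic fragment, aa 76-261. Medium: Acidic Tris acetate buffer with magnesium and detergent. Signal: colorimetric free-phosphate detection, absorbance 630 nm. Read-out basis: % inhibition of SCP-1 phosphate liberation. Reagent: Phosphorylated 17-residue peptide substrate.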
SUMO1 PPI mod: SUMO1-SIM interaction modulation; P63165; SUMO1 binding to a labelled peptide, TR-FRET, 1 h; inhibition, % at 20 µM; 360,000 tested, 0.33% active; in the data active = inhibition above about 37%
Starred values were filed as active, the others as inactive; . = no result shown; + = active, no number; ! = not active in a repeat.

SMILES	LMPTP inh	DNMT1 block	STEP inh	Scp-1 inhibitor	SUMO1 PPI mod
C/C(=N\NC(=O)c1cc(O)ccc1O)c1cccc(NC(=O)c2ccc(Cl)cc2)c1	44	-13	12	49	44*
CC1=C([N+](=O)[O-])C(c2ccc(Cl)cc2)NC(=O)N1C (centres undefined)	-1	0	-1	-2	2
O=c1cc(-c2ccc(O)c(O)c2)oc2cc(O[C@@H]3O[C@H](CO)[C@@H](O)[C@H](O)[C@H]3O)cc(O)c12	1	52*	2	-2	-16
CC(=O)c1cccc(NC(=O)c2cccc(N3C(=O)c4ccccc4C3=O)c2)c1	3	0	6	49	61*
CCc1ccc(CNC(=O)C2CC(=O)N(C3CCCC3)C2)cc1 (centres undefined)	-1	2	-2	-7	0
CCCCn1c(NCc2ccccc2NS(=O)(=O)c2ccc(C)cc2)nc2ccccc21	4	-2	2	8	3
COc1ccc(S(=O)(=O)N2CCCOC2CNC(=O)C(=O)NCCO)cc1 (centres undefined)	0	-3	-4	.	-1
COc1cccc(CNc2ccc(S(=O)(=O)Nc3nccs3)cc2)c1O	0	-1	2	-5	38*
CC(C)OCCCNc1nc(-c2ccccc2)nc2ccccc12	56*	6	3	-1	5
Cc1cccc(C)c1NC(=O)C1(C)CSCC(=O)N1CCCN1CCOCC1 (centres undefined)	-3	.	.	.	-2
Cc1cccc2c1NC(=O)C2=O	1	50*	3	48	-10
CN(C)CCCN1C(=O)c2cccc3c([N+](=O)[O-])ccc(c23)C1=O	1	69*	-3	-2	-27
O=C(COC(=O)C12CC3CC(CC(Br)(C3)C1)C2)Nc1cccc(S(=O)(=O)N2CCOCC2)c1	1	-20	-2	-12	2
CC1CCCN(Cc2c(O)ccc3c2O/C(=C\c2ccco2)C3=O)C1 (centres undefined)	14	61*	-6	6	2
c1ccc(-c2nc(NCc3cccnc3)c3ccccc3n2)cc1	58*	-3	1	-4	6
COc1ccc(NC(=S)NCCc2ccccc2)c(C)c1	2	1	4	-2	-8
O=C(COC(=O)C1C2CC3OC(=O)C1C3C2)Nc1cccc(C(F)(F)F)c1 (centres undefined)	-1	1	2	-4	6
Cc1cccc(C)c1NC(=O)C(c1ccc(C(F)(F)F)cc1)n1c(=O)c(-c2cc3ccccc3[nH]2)nc2ccccc21 (centres undefined)	4	.	.	.	2
O=C(CN1c2cccc3cccc(c23)S1(=O)=O)Nc1c(F)c(F)c(F)c(F)c1F	2	0	1	6	-4
Nc1c(/C=C2/C=CC(=O)C(O)=C2)c(=O)nc2sc(CC(=O)N3CCCC3)nn12	4	21	5	88*	-8
Cc1nc(N)nc(N)c1-c1ccc([N+](=O)[O-])cc1	67*	5	3	2	-21
O=C(NNC(=O)c1ccccc1F)c1ccc2nc[nH]c2c1	1	1	-3	11	4
CN(C)c1ccc(/C=N/NC(=O)c2nnn(-c3nonc3N)c2COc2ccc(F)cc2)cc1	51*	32	6	7	7
CC(C)(C)n1nnnc1C1c2ccccc2C(=O)N1CCc1c[nH]c2ccccc12 (centres undefined)	2	.	.	.	-2
O=C(CNC(=O)c1ccccc1)N/N=C/c1ccccc1Cl	-1	-5	-1	-6	48*
SMILES	LMPTP inh	DNMT1 block	STEP inh	Scp-1 inhibitor	SUMO1 PPI mod
c1ccc(Sc2cccc3ccccc23)c(CNC2=NCCN2)c1	2	9	-4	29	-10
CCNc1ccc(Br)cc(C(=O)/C=C/c2c(Cl)cccc2Cl)c1=O	43	84*	6	16	20
O=C1c2c(O)ccc(O)c2C(=O)c2c(NCCNCCO)ccc(NCCNCCO)c21	8	-269	14	-15	93*
Cc1ccc(NC(=O)CCCC(=O)O)c(-c2nc3ccccc3[nH]c2=O)c1	-1	3	2	6	-2
Clc1ccccc1Nc1nnc(-c2ccncc2)s1	-1	-3	0	-8	-11
O=C(COC(=O)Cc1ccc(F)cc1)Nc1ccc2[nH]c(=O)[nH]c2c1	0	-2	0	-4	74*
CC(Oc1cccnc1[N+](=O)[O-])C(=O)Nc1ccc(Cl)cn1 (centres undefined)	0	0	0	3	-22
Cc1cccc(Nc2cc(C)c3c(O)cccc3n2)c1C	69*	-29	5	-12	-4
CC1=C(C)CC(C(=O)NC2CCCC2)C(C(=O)O)C1 (centres undefined)	-1	1	-1	-5	-3
CSc1ccccc1OCc1cc(C(=O)N2CCC[C@H]2C(N)=O)no1	-1	3	-2	-16	5
O=S(=O)(c1cc(Cl)ccc1Cl)N1CCN(c2ccccn2)CC1	1	-2	3	-5	6
c1cn(CCCNC2CCCCCCC2)cn1	-4	-2	3	-7	2
CN(Cc1ccccc1)C1=CC(=[N+]2CCCC2)CC(C)(C)C1	0	2	1	103*	-3
Cn1nnnc1Sc1ncnc2scc(-c3ccc(-c4ccccc4)cc3)c12	1	17	1	-14	-58
Cc1oc2c(c1C(=O)c1ccccc1)C(=O)C(=O)c1ccccc1-2	6	93*	14	-5	37*
Cc1ccc(-n2nc(C)c(/C=N/n3c(C)n[nH]c3=S)c2Cl)cc1	0	1	1	-10	38*
NC(CSC(c1ccccc1)(c1ccccc1)c1ccccc1)C(=O)O (centres undefined)	1	52*	6	2	1
N=C1/C(=C\c2ccc(-c3ccc(C(=O)O)cc3)o2)C(=O)N=C2SC=C(c3ccccc3)N12	65*	40	61*	81*	110*
O=[N+]([O-])c1cc(CN2CCOCC2)c2cccnc2c1O	.	.	.	66*	.
COc1ccc(NS(=O)(=O)c2cc(NC(=O)c3ccc(=O)[nH]c3)ccc2N2CCCC2)cc1	5	-9	0	-2	27
CSc1n[nH]c(NCc2ccc(Cl)cc2)n1	-1	2	0	-7	3
CC1OC2CC(=O)OC2C2=C1C(=O)c1c(O)cccc1C2=O (centres undefined)	18	75*	9	.	3
Cc1ccc(C(=O)COC(=O)c2cc(=O)[nH]c3ccccc23)cc1C	24	22	25	81*	10
COc1cccc(/C=C2/SC(=O)N(C)C2=O)c1OCc1ccc(C(=O)O)cc1	0	1	1	-6	-18
CC(=O)Nc1ccc(S(=O)(=O)N2CCN(c3cc(C)nc4ccccc34)CC2)cc1	39	2	1	3	-6
OC(c1ccc(F)cc1)c1nc(-c2cncnc2)cs1 (centres undefined)	-1	1	-1	.	-2

Screening data (PubChem)
